Assay results: ChEMBL document CHEMBL1123346, “Pyrimidinones. 3. N-substituted 6-phenylpyrimidinones and pyrimidinediones with diuretic/hypotensive and antiinflammatory activity” (J Med Chem, 1986)

What was measured:
Rattus norvegicus [1] = organism: Rattus norvegicus; test: Diuretic activity in rats; format: functional, Urine
Method in brief: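 Male rats (~160 g) fasted 24 h, water withheld 1.5 h, both withheld during test. Gavage 25 mL/kg 0.9% saline with 0.5% carboxymethylcellulose containing compound at 40 mg/kg; urine collected 5 h in metabolism cages. Two-stage test, T/C urine volume per stage; active if product of stage T/Cs ≥3.34.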

Rattus norvegicus [2] = test: Compound was tested for blood pressure change in rats after oral administration of 50 mg/kg dose after 24 hours; format: functional
Method in brief: (§1)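 Restrained female Sprague–Dawley rats with indwelling aortic cannulas exteriorized at the nape; direct arterial pressure via transducer, mean pressure by electrical integration of phasic pressure. Readings before and 4 and 24 h after oral dosing (carboxymethylcellulose suspension, 10 mL/kg). Value is change in mean arterial pressure, averaged over two animals.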

Rattus norvegicus [3] = test: Compound was tested for blood pressure change in rats after oral administration of 50 mg/kg dose after 4 hours; format: functional; method in brief: as §1
[4] = Potassium salt excretion in conscious rat at the dose of 0.3 mg/kg expressed as urinary excretion in treated rats/urinary excretion in control rats; format: ADME, organism-based, Urine; parameters: dose 0.3 mg/kg; details: in vivo
Method in brief: (§2)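 Male rats (~160 g) fasted 24 h, water withheld 1.5 h; oral gavage of compound (0.3-100 mg/kg) in 25 mL/kg saline with 0.5% carboxymethylcellulose; 5 h urine collection in metabolism cages. Urine volume, Na+ and K+ (flame photometry) expressed as treated/control excretion ratio.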

[5] = Potassium salt excretion in conscious rat at the dose of 1.0 mg/kg expressed as urinary excretion in treated rats/urinary excretion in control rats; format: ADME, organism-based, Urine; parameters: dose 1 mg/kg; details: in vivo; method in brief: as §2
[6] = Potassium salt excretion in conscious rat at the dose of 10 mg/kg expressed as urinary excretion in treated rats/urinary excretion in control rats; format: ADME, organism-based, Urine; parameters: dose 10 mg/kg; details: in vivo; method in brief: as §2
[7] = Potassium salt excretion in conscious rat at the dose of 100 mg/kg expressed as urinary excretion in treated rats/urinary excretion in control rats; format: ADME, organism-based, Urine; parameters: dose 100 mg/kg; details: in vivo; method in brief: as §2
[8] = Potassium salt excretion in conscious rat at the dose of 3.0 mg/kg expressed as urinary excretion in treated rats/urinary excretion in control rats; format: ADME, organism-based, Urine; parameters: dose 3 mg/kg; details: in vivo; method in brief: as §2
[9] = Potassium salt excretion in conscious rat at the dose of 30 mg/kg expressed as urinary excretion in treated rats/urinary excretion in control rats; format: ADME, organism-based, Urine; parameters: dose 30 mg/kg; details: in vivo; method in brief: as §2
[10] = Sodium salt excretion in conscious rat at the dose of 0.3 mg/kg expressed as urinary excretion in treated rats/urinary excretion in control rats; format: ADME, organism-based, Urine; parameters: dose 0.3 mg/kg; details: in vivo; method in brief: as §2
[11] = Sodium salt excretion in conscious rat at the dose of 1.0 mg/kg expressed as urinary excretion in treated rats/urinary excretion in control rats; format: ADME, organism-based, Urine; parameters: dose 1 mg/kg; details: in vivo; method in brief: as §2
[12] = Sodium salt excretion in conscious rat at the dose of 10 mg/kg expressed as urinary excretion in treated rats/urinary excretion in control rats; format: ADME, organism-based, Urine; parameters: dose 10 mg/kg; details: in vivo; method in brief: as §2
[13] = Sodium salt excretion in conscious rat at the dose of 100 mg/kg expressed as urinary excretion in treated rats/urinary excretion in control rats; format: ADME, organism-based, Urine; parameters: dose 100 mg/kg; details: in vivo; method in brief: as §2
[14] = Sodium salt excretion in conscious rat at the dose of 3.0 mg/kg expressed as urinary excretion in treated rats/urinary excretion in control rats; format: ADME, organism-based, Urine; parameters: dose 3 mg/kg; details: in vivo; method in brief: as §2
[15] = Sodium salt excretion in conscious rat at the dose of 30 mg/kg expressed as urinary excretion in treated rats/urinary excretion in control rats; format: ADME, organism-based, Urine; parameters: dose 30 mg/kg; details: in vivo; method in brief: as §2
Rattus norvegicus [16] = test: Compound was tested for urinary volume excretion in conscious rat at the dose of 0.3 mg/kg expressed as urinary excretion in treated rats/urinary excretion in control rats; format: ADME, organism-based, Urine; parameters: dose 0.3 mg/kg; details: in vivo; method in brief: as §2
Rattus norvegicus [17] = test: Compound was tested for urinary volume excretion in conscious rat at the dose of 1.0 mg/kg expressed as urinary excretion in treated rats/urinary excretion in control rats; format: ADME, organism-based, Urine; parameters: dose 1 mg/kg; details: in vivo; method in brief: as §2
Rattus norvegicus [18] = test: Compound was tested for urinary volume excretion in conscious rat at the dose of 10 mg/kg expressed as urinary excretion in treated rats/urinary excretion in control rats; format: ADME, organism-based, Urine; parameters: dose 10 mg/kg; details: in vivo; method in brief: as §2
Rattus norvegicus [19] = test: Compound was tested for urinary volume excretion in conscious rat at the dose of 100 mg/kg expressed as urinary excretion in treated rats/urinary excretion in control rats; format: ADME, organism-based, Urine; parameters: dose 100 mg/kg; details: in vivo; method in brief: as §2
Rattus norvegicus [20] = test: Compound was tested for urinary volume excretion in conscious rat at the dose of 3.0 mg/kg expressed as urinary excretion in treated rats/urinary excretion in control rats; format: ADME, organism-based, Urine; parameters: dose 3 mg/kg; details: in vivo; method in brief: as §2
Rattus norvegicus [21] = test: Compound was tested for urinary volume excretion in conscious rat at the dose of 30 mg/kg expressed as urinary excretion in treated rats/urinary excretion in control rats; format: ADME, organism-based, Urine; parameters: dose 30 mg/kg; details: in vivo; method in brief: as §2
Rattus norvegicus [22] = test: Blood pressure change in rats after oral administration of 50 mg/kg dose after 24 hours; format: functional; method in brief: as §1
Rattus norvegicus [23] = test: Blood pressure change in rats after oral administration of 50 mg/kg dose after 4 hours; format: functional; method in brief: as §1
Rattus norvegicus [24] = test: Inhibition of RPAR administered perorally at 100 mg/kg dose; format: functional; details: route oral
Method in brief: (§3)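 Male Wistar rats (180-200 g), 5-10/group, dosed orally (water with Tween-80 suspension) 1 h before iv sensitization with 1 mg bovine serum albumin; 24-h fasted. 60 min later subplantar challenge with 200 µg anti-BSA in left hindpaw. Paw swelling by mercury displacement plethysmography at 2 h post-challenge.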

Rattus norvegicus [25] = test: Inhibition of RPAR administered perorally at 25 mg/kg dose; format: functional; details: route oral; method in brief: as §3
Rattus norvegicus [26] = test: Inhibition of RPAR administered perorally at 50 mg/kg dose; format: functional; details: route oral; method in brief: as §3

K+ excretion [4]	K+ excretion [5]	K+ excretion [6]	K+ excretion [7]	K+ excretion [8]	K+ excretion [9]	Na+ excretion [10]	Na+ excretion [11]	Na+ excretion [12]	Na+ excretion [13]	Na+ excretion [14]	Na+ excretion [15]	Urinary volume (Rattus norvegicus [16])	Urinary volume (Rattus norvegicus [17])	Urinary volume (Rattus norvegicus [18])	SMILES	Diuretic activity (Rattus norvegicus [1])	MABP change (Rattus norvegicus [22]) [mmHg]	MABP change (Rattus norvegicus [23]) [mmHg]	inhibition in vivo at 100 mg/kg (Rattus norvegicus [24]) [%]	inhibition in vivo at 50 mg/kg (Rattus norvegicus [26]) [%]	further results
1.2	1.6	1.5	1.7	1.6	1.5	1.7	2	2.4	2.5	2.1	2.4	1.9	2.3	2.4	NS(=O)(=O)c1cc2c(cc1Cl)NCNS2(=O)=O [HYDROCHLOROTHIAZIDE]	7.18	–	–	–	–	MABP change (Rattus norvegicus [2]): 2 mmHg; MABP change (Rattus norvegicus [3]): 0 mmHg; Urinary volume (Rattus norvegicus [19]): 2.7; Urinary volume (Rattus norvegicus [20]): 2.2; Urinary volume (Rattus norvegicus [21]): 2.6
0.9	1.2	1.3	1.9	1.1	1.7	1.1	1.1	1.1	1.6	0.9	1.6	0.9	0.9	1.1	Cn1c(-c2ccccc2)c(Cl)c(=O)[nH]c1=O	3.49	2	2	–	–	Urinary volume (Rattus norvegicus [19]): 1.6; Urinary volume (Rattus norvegicus [20]): 0.8; Urinary volume (Rattus norvegicus [21]): 1.6
–	–	–	–	–	–	–	–	–	–	–	–	–	–	–	Cn1c(-c2ccccc2)c(Br)c(=O)[nH]c1=O	–	1	1	57	43	inhibition in vivo at 25 mg/kg (Rattus norvegicus [25]): 22%
–	–	–	–	–	–	–	–	–	–	–	–	–	–	–	Cn1c(-c2ccccc2)c(I)c(=O)[nH]c1=O	–	-1	15	73	44	inhibition in vivo at 25 mg/kg (Rattus norvegicus [25]): 33%
–	–	–	–	–	–	–	–	–	–	–	–	–	–	–	Cn1c(-c2ccccc2)cc(=O)[nH]c1=O	–	6	4	79	47	inhibition in vivo at 25 mg/kg (Rattus norvegicus [25]): 27%
–	–	–	–	–	–	–	–	–	–	–	–	–	–	–	CNc1nc(O)c(Br)c(-c2ccccc2)n1	–	–	–	82	78	inhibition in vivo at 25 mg/kg (Rattus norvegicus [25]): 42%
–	–	–	–	–	–	–	–	–	–	–	–	–	–	–	N=C(N)Nc1nc(O)c(I)c(-c2ccccc2)n1	–	3	-2	–	–	–
1	1	0.9	1.8	1	1.2	1.2	1.2	1.2	1.9	1	1.4	0.9	1	1.2	Oc1nc(O)c(Br)c(-c2ccccc2)n1	3.53	5	6	58	46	Urinary volume (Rattus norvegicus [19]): 2.1; Urinary volume (Rattus norvegicus [20]): 1.1; Urinary volume (Rattus norvegicus [21]): 1.5
–	–	–	–	–	–	–	–	–	–	–	–	–	–	–	CC(=O)Nc1nc(O)c(Br)c(-c2ccccc2)n1	–	1	4	–	–	–
1	1	1.6	3.2	1.3	2.2	1.1	1.1	1.5	4.5	1.1	3.1	1.1	1.2	2.2	NS(=O)(=O)c1cc(C(=O)O)c(NCc2ccco2)cc1Cl [FUROSEMIDE]	31.25	-3	1	–	–	Urinary volume (Rattus norvegicus [19]): 7.2; Urinary volume (Rattus norvegicus [20]): 1.3; Urinary volume (Rattus norvegicus [21]): 4.7
–	–	–	–	–	–	–	–	–	–	–	–	–	–	–	CC(=O)Nc1nc(O)c(I)c(-c2ccccc2)n1	–	9	3	–	–	–
–	–	–	–	–	–	–	–	–	–	–	–	–	–	–	Nc1nc(=O)c(Br)c(-c2ccccc2)n1O	–	-1	6	–	–	–
–	–	–	–	–	–	–	–	–	–	–	–	–	–	–	Nc1nc(O)c(I)c(-c2ccccc2)n1	–	-12	-7	8	3	–
